ChEMBL document CHEMBL1136806, “Synthesis and in vitro and in vivo antimalarial activity of N1-(7-chloro-4-quinolyl)-1,4-bis(3-aminopropyl)piperazine derivatives” (J Med Chem, 2003)

Legend:
[1] = Partition coefficient was determined by dividing the concentration of compound in 1-octanol by concentration in aqueous phase at pH 7.4; format: physicochemical; conditions: 1-octanol/aqueous phase, read-out: Log D7.4
[2] = Partition coefficient was determined by dividing the concentration of compound in 1-octanol by concentration in aqueous phase at pH 5.0; format: physicochemical; conditions: 1-octanol/aqueous phase, read-out: Log D5.0
[3] = system: Plasmodium falciparum; assay: In vitro antimalarial activity against Plasmodium falciparum FcB1; format: functional, organism-based
Method in brief: (§1)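 Asynchronous P. falciparum FcB1 cultures in human erythrocytes (0.5% parasitemia, 1% hematocrit) were exposed to serial dilutions for 24 h at 37 °C. [3H]-hypoxanthine was then added. Incorporation was compared with drug-free controls, DMSO ≤0.1%. IC50 came from the concentration–response curve, reported as mean ± SD of three experiments.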

[4] = system: MRC5; assay: Cytotoxicity was tested on human diploid embryonic lung cell line (MRC-5) (in vitro); format: functional
[5] = Vacuolar accumulation ratio was determined; format: functional
Method in brief: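 Calculated, not measured: Henderson–Hasselbalch-derived equation using predicted pKa values, assuming vacuolar pH 5.0 and external pH 7.4.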

[6] = system: MRC5; assay: Cytotoxicity of compound was tested on human diploid embryonic lung cell line (MRC-5); format: functional
[7] = system: Plasmodium falciparum; assay: Antimalarial activity against Plasmodium falciparum FcB1; format: functional, organism-based; method in brief: as §1

Compound | logD [1] | IC50 [3] [nM] | CC50 [4] [nM] | further results
O=C(Cc1ccccc1)NCCCN1CCN(CCCNc2ccnc3cc(Cl)ccc23)CC1 | – | 67.4 | 4000 | –
O=C(NCCCN1CCN(CCCNc2ccnc3cc(Cl)ccc23)CC1)c1cccc(Oc2ccccc2)c1 | – | 20.8 | 5000 | VAR [5]: 29500
COc1ccc(C(=O)NCCCN2CCN(CCCNc3ccnc4cc(Cl)ccc34)CC2)cc1 | – | 20.2 | 4000 | –
CCN(CC)CCCC(C)Nc1ccnc2cc(Cl)ccc12 (stereo not drawn) [CHLOROQUINE] | – | – | – | CC50 [6]: 50000 nM; VAR [5]: 53600
Clc1ccc2c(NCCCN3CCN(CCCNc4ccnc5cc(Cl)ccc45)CC3)ccnc2c1 | – | – | – | CC50 [6]: < 1000 nM; IC50 [7]: 23 nM
Clc1ccc2c(NCCCN3CCN(CCCN(CC4CC4)CC4CC4)CC3)ccnc2c1 | 1.16 | – | – | logD [2]: < -2.78
CCCCN(CCCC)CCCN1CCN(CCCNc2ccnc3cc(Cl)ccc23)CC1 | 1.92 | – | – | logD [2]: -1.75

Now from value to molecule, other results behind:

logD [1] | IC50 [3] [nM] | Compound | CC50 [4] [nM] | further results
> 2.78 | – | O=C(NCCCN1CCN(CCCNc2ccnc3cc(Cl)ccc23)CC1)c1ccc([N+](=O)[O-])cc1 | – | logD [2]: 0.31
– | 9.6 | COc1ccc(CN(CCCN2CCN(CCCNc3ccnc4cc(Cl)ccc34)CC2)Cc2ccc(OC)cc2)cc1 | 1000 | –
– | 26.2 | Clc1ccc2c(NCCCN3CCN(CCCN(CCc4ccccc4)CCc4ccccc4)CC3)ccnc2c1 | 1000 | –
> 2.78 | – | O=C(NCCCN1CCN(CCCNc2ccnc3cc(Cl)ccc23)CC1)C1CC1 | – | logD [2]: -0.23
– | 74.1 | Clc1ccc2c(NCCCN3CCN(CCCNCc4ccnc5ccccc45)CC3)ccnc2c1 | 1200 | –
1.06 | – | CCCC(=O)NCCCN1CCN(CCCNc2ccnc3cc(Cl)ccc23)CC1 | – | –
– | 18.5 | Clc1ccc2c(NCCCN3CCN(CCCNCCc4ccccc4)CC3)ccnc2c1 | 5000 | –
